PGC1a acetyl up: raises PGC1a acetylation signal in U2OS cells; U2OS PGC1a acetylation AlphaScreen, overnight; activation, % at 15.6 µM; 350,000 compounds, 0.21% hits;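 active = every replicate reaching activation of at least 50%, whatever the mean replicate activation; inconclusive = replicates that disagree or another doubt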;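 also: hits raise the AlphaScreen acetylation signal above neutral controls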
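System – flag-PGC1a/GCN5 U2OS cells · Quantity – 7000 U2OS cells per well · Signal – AlphaScreen proximity luminescence, anti-acetyl-lysine antibody · Schedule – overnight compound treatment, 37 °C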
Hep G6PC suppr: PGC-1a acetylation activators affecting G6PC expression in hepatocytes. G6PC suppression (normalized activity, % of positive control; higher = more suppression), % at 26 µM. shares compounds with PGC1a acetyl up. 240 tested, under 10 active. primary mouse hepatocytes, G6PC mRNA qPCR, forskolin;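 active = dose curves showing G6PC suppression whose half-maximal dose is at most twice the top valid dose; inconclusive = flat curves with moderate negative activity, or unreliable fits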;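 also: G6PC expression relative to GAPDH housekeeping gene as delta delta Ct; 0% = median of neutral control wells and 100% = median of positive control wells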
PCK1 hep suppr: PGC-1a acetylation activator altering hepatocyte PCK1 expression | AID 743465 | 230 tested, under 10 active | shares compounds with PGC1a acetyl up | primary mouse hepatocytes, PCK1 mRNA qPCR, forskolin-stimulated | PCK1 expression decrease, unspecified at 26 µM;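 active = compounds lowering PCK1 expression whose fitted half-maximal concentration is at most twice the top tested dose; inconclusive = flat fit with moderate opposite-direction effect, or poor fit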;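 also: values are delta delta Ct of PCK1 relative to GAPDH; higher delta delta Ct means lower PCK1 expression so positive values indicate hits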
Hep PGC-1a down: PGC-1a acetylation activator altering hepatocyte PGC-1a expression | max activity (PGC-1a expression decrease), % | primary mouse hepatocytes, PGC-1a mRNA qPCR, forskolin; top dose 26 µM | shares compounds with PGC1a acetyl up | 240 tested, under 10 active;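 active = compound lowering PGC-1a expression with fitted half-maximal concentration at most twice its top tested dose; inconclusive = flat curve with moderate opposite-direction effect, or poor fit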;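 also: 0% = neutral control wells median and 100% = positive control wells median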
Starred values were filed as active, the others as inactive; [ ] = another dose, or the depositor's remark. A selection follows.

For C=CC(=O)Nc1cccc(Oc2ccnc(Nc3ccc(N4CCN(C)CC4)cc3)n2)c1 the results were PGC1a acetyl up -40.
Screening Cc1ccccc1-c1nc(SCc2ccccn2)c2c(=O)n(C)c(=O)n(C)c2n1 returned PGC1a acetyl up -50.
CCN(CC(=O)NCc1ccc(Cl)cc1)C(=O)CSCC(=O)Nc1ccc(C)cc1 was read as PGC1a acetyl up inconclusive, Hep G6PC suppr -12, PCK1 hep suppr 34 and Hep PGC-1a down 60.
For C[C@H](CO)N1C[C@H](C)[C@H](CN(C)C(=O)CN(C)C)Oc2cc(-c3cncnc3)ccc2S1(=O)=O the results were PGC1a acetyl up -52.
Screening COc1ccc(NC(=O)Nc2ccc3c(c2)C(=O)N([C@H](C)CO)C[C@H](C)[C@@H](CN(C)S(=O)(=O)c2ccc(Cl)cc2)O3)cc1 returned PGC1a acetyl up -40.
`O=C(/C(=C/O)N=Nc1ccccc1)c1ccco1` gave PGC1a acetyl up -42.
For C=CCN(c1ccc(C(=O)Nc2ccc3c(c2)OCO3)cc1)S(C)(=O)=O the results were PGC1a acetyl up -93.
O=C(Nc1ccc(OCC(=O)N2CCC(Cc3ccccc3)CC2)cc1)c1ccco1 was read as PGC1a acetyl up 67*, PCK1 hep suppr 0.009 and Hep PGC-1a down 23.
`O=[N+]([O-])c1cc(F)c2cccnc2c1O` gave PGC1a acetyl up -42.
Screening CSc1nc2c(c(=O)[nH]c(=O)n2C)n1Cc1ccccc1 returned PGC1a acetyl up -43.
CC(C)NC(=O)N(C)C[C@H]1OCCCC[C@@H](C)Oc2ccc(NC(=O)CCCN(C)C)cc2C(=O)N([C@@H](C)CO)C[C@@H]1C was read as PGC1a acetyl up -51.
For Cc1ccccc1Cn1cnc2c(nnn2Cc2ccc(F)cc2)c1=O the results were PGC1a acetyl up -48.
Screening COc1ccccc1-c1ccc([C@@H]2[C@@H](CO)N(C(C)=O)C23CN(C(C)=O)C3)cc1 returned PGC1a acetyl up -55.
`CCC(=O)N1CCN(c2ccc(Cl)cc2NC(=O)c2ccc([N+](=O)[O-])o2)CC1` gave PGC1a acetyl up 62*.
COc1ccc(N=C2SCC(c3ccc(C)cc3)=NN2CCO)cc1 was read as PGC1a acetyl up -78.
`C=CCNC(=O)CC1Nc2c3ccccc3nc(=S)n2C1=O` (stereo not drawn) gave PGC1a acetyl up -41.
For CN1OC(COC(=O)c2ccccc2)CC1c1ccccc1 (stereo not drawn) the results were PGC1a acetyl up -49.
Cc1cccc(N2CCN(CC3CCCCC3)CC2)c1C was read as PGC1a acetyl up -47.
For CCCNC(=O)Nc1ccc2c(c1)C(=O)N(C)C[C@H](OC)[C@H](C)CN(CC1CCCC1)[C@@H](C)CO2 the results were PGC1a acetyl up -44.
For COCC(=O)OCC(=O)Nc1cc(C(C)(C)C)nn1-c1ccccc1 the results were PGC1a acetyl up -47.
`C[C@@H]1CN([C@H](C)CO)C(=O)c2cc(N(C)C)ccc2O[C@@H](C)CCCCO[C@H]1CN(C)C(=O)Nc1ccccc1` gave PGC1a acetyl up 67*, Hep G6PC suppr -5[23.5 µM], PCK1 hep suppr -7.9[23.5 µM] and Hep PGC-1a down 17.
`O=C(Nc1cccnc1)c1ccc(Oc2ccccc2)cc1` gave PGC1a acetyl up 78*, Hep G6PC suppr -14, PCK1 hep suppr 9.5 and Hep PGC-1a down inconclusive.
Screening O=C(NCc1ccccc1)N1CCC(n2cnc3cc(F)ccc32)CC1 returned PGC1a acetyl up 138*, PCK1 hep suppr 1.3 and Hep PGC-1a down 43.
`Cc1ccc(CCC(=O)Nc2ccc(Cl)cc2)o1` gave PGC1a acetyl up -72.
`CC(C)c1ccc(NC(=O)CSc2nc3ccsc3c(=O)n2Cc2ccc(C(=O)O)cc2)cc1` gave PGC1a acetyl up -59.
`NCc1cccc(-n2cccn2)c1` gave PGC1a acetyl up -54.
`COc1ccc(S(=O)(=O)N2CCOCC2)cc1NC(=O)CCNC(=O)c1ccc(Cl)cc1` gave PGC1a acetyl up 76*, Hep G6PC suppr 3, PCK1 hep suppr 49 and Hep PGC-1a down inconclusive.

Compound activity: PubChem, Broad Institute
